Measured values as given in ChEMBL document CHEMBL1121496, “Metabolism of 6-substituted benzo[a]pyrene derivatives: O-dealkylation and regiospecificity in aromatic hydroxylation” (J Med Chem, 1980).

Assays:
Type in all cases: functional
Rattus norvegicus [1] = organism: Rattus norvegicus; assay: Rate of O-Dealkylation by liver microsomes in rats induced with 3-MC; Rates are expressed as pmol of product per 30 min per mg of protein
Outline: (§1)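 Male Wistar MRC rats (7–8 weeks old) received 3-MC 40 mg/kg ip in olive oil twice daily for 3 days and were fasted for the final 24 h. Liver microsomes were incubated at 0.5 mg protein/mL with substrate (BP in acetone, others in Me₂SO) for 30 min. Phenolic metabolites were read by fluorescence in base against synthetic phenol standards. Each rat was run in duplicate against a heat- or acetone-inactivated blank, and results are reported as mean ± SE.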

Rattus norvegicus [2] = organism: Rattus norvegicus; assay: Rate of hydroxylation by lung microsomes in rats induced with PB; Rates are expressed as pmol of product per 30 min per mg of protein
Outline: (§2)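 Rats were pretreated with phenobarbital, 40 mg/kg ip in saline, twice daily for 3 days, and fasted the last 24 h. Lung microsomes were incubated at 1.0 mg protein/mL with substrate in acetone (BP) or Me₂SO. Product formed over 30 min was measured as fluorescence of phenolic metabolites in basic solution against synthetic phenol standards. Determinations were made in duplicate versus a heat-inactivated blank, and results are reported as mean ± SE.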

Rattus norvegicus [3] = organism: Rattus norvegicus; assay: Rate of hydroxylation by lung microsomes in rats induced with 3-MC; Rates are expressed as pmol of product per 30 min per mg of protein
Outline: (§3)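 For lung microsomes from 3-MC-induced rats, the dose was 40 mg/kg ip in olive oil, given twice daily for 3 days, followed by a 24 h fast. Incubation used 1.0 mg microsomal protein/mL, with BP added in acetone and derivatives in Me₂SO. Base-extractable phenols were measured by fluorescence and quantitated with synthetic hydroxy-BP standards. Duplicates were corrected against inactivated-microsome blanks, and results are given as mean ± SE across individual rats.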

Rattus norvegicus [4] = organism: Rattus norvegicus; assay: Rate of hydroxylation by liver microsomes in rats induced with 3-MC; Rates are expressed as pmol of product per 30 min per mg of protein; outline: as §1
Rattus norvegicus [5] = organism: Rattus norvegicus; assay: Rate of hydroxylation by liver microsomes in rats induced with PB; Rates are expressed as pmol of product per 30 min per mg of protein
Outline: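 Liver microsomes (two livers pooled) from 7- or 8-week-old male Wistar MRC rats given phenobarbital 40 mg/kg ip in saline twice daily for 3 days, fasted final 24 h. Incubation at 0.5 mg protein/mL, with BP (80 nmol) in acetone or other substrates in Me2SO. Phenolic metabolites were read by fluorescence in base, quantitated against synthetic 3- or 1-phenol standards, in duplicate versus heat-inactivated blank; mean ± SE across rats.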

Rattus norvegicus [6] = organism: Rattus norvegicus; assay: Rate of O-Dealkylation by lung microsomes in rats induced with PB; Rates are expressed as pmol of product per 30 min per mg of protein; outline: as §2
Rattus norvegicus [7] = organism: Rattus norvegicus; assay: Rate of O-Dealkylation by lung microsomes in rats induced with 3-MC; Rates are expressed as pmol of product per 30 min per mg of protein; outline: as §3
Rattus norvegicus [8] = organism: Rattus norvegicus; assay: Rate of O-Dealkylation by liver microsomes in rats induced with PB; Rates are expressed as pmol of product per 30 min per mg of protein
Outline: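 Phenobarbital-induced rats: male Wistar MRC, 7–8 weeks, 40 mg/kg ip in saline twice daily for 3 days, fasted 24 h. Liver microsomes were used at 0.5 mg protein/mL. BP ethers were added in Me2SO, and phenolic products were measured by fluorescence of basic solutions against phenol standards. p-Nitroanisole O-demethylase was assayed by a modified Netter–Seidel method. Runs were in duplicate versus heat-inactivated blank; mean ± SE across rats.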

Rattus norvegicus [9] = organism: Rattus norvegicus; assay: Rate of 3-hydroxylation by lung microsomes in rats induced with 3-MC; Rates are expressed as pmol of product per 30 min per mg of protein
Outline: (§4)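 Microsomes from lungs (two rats pooled) of 7- or 8-week-old male Wistar MRC rats dosed ip twice daily for 3 days with 3-MC 40 mg/kg in olive oil or phenobarbital 40 mg/kg in saline, then fasted 24 h. Incubation at 1.0 mg protein/mL. BP was added in acetone, other substrates in Me2SO. Base-extracted phenols were read by fluorescence against synthetic phenol standards, in duplicate versus heat-inactivated blank; mean ± SE across rats.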

Rattus norvegicus [10] = organism: Rattus norvegicus; assay: Rate of 3-hydroxylation by lung microsomes in rats induced with PB; Rates are expressed as pmol of product per 30 min per mg of protein; outline: as §4

Row | Structure (SMILES) | Rate (pmol/30 min/mg protein) (Rattus norvegicus [1]) | Rate (pmol/30 min/mg protein) (Rattus norvegicus [3]) | Rate (pmol/30 min/mg protein) (Rattus norvegicus [4]) | also measured
1 | CCCOc1ccc2ccc3c(OCCC)c4ccccc4c4ccc1c2c34 | 818 |  |  | 
2 | COc1c2ccccc2c2ccc3cccc4ccc1c2c43 |  | 576 | 9010 | Rate (pmol/30 min/mg protein) (Rattus norvegicus [2]): 69; Rate (pmol/30 min/mg protein) (Rattus norvegicus [5]): 1980
3 | CCOc1ccc2ccc3c(OCC)c4ccccc4c4ccc1c2c34 | 3360 |  |  | Rate (pmol/30 min/mg protein) (Rattus norvegicus [6]): 48; Rate (pmol/30 min/mg protein) (Rattus norvegicus [7]): 156; Rate (pmol/30 min/mg protein) (Rattus norvegicus [8]): 2850
4 | c1ccc2c(c1)cc1ccc3cccc4ccc2c1c34 |  |  | 5810 | Rate (Rattus norvegicus [9]): 618 pM; Rate (Rattus norvegicus [10]): 49 pM; Rate (pmol/30 min/mg protein) (Rattus norvegicus [5]): 1160
5 | COCc1c2ccccc2c2ccc3cccc4ccc1c2c43 |  | 654 | 7040 | 
6 | OCc1c2ccccc2c2ccc3cccc4ccc1c2c43 |  | 182 | 1510 | 
7 | COc1ccc2ccc3c4ccccc4c(OC)c4ccc1c2c43 | 1250 |  |  | 
8 | COc1ccc([N+](=O)[O-])cc1 | 229000 |  |  | Rate (pmol/30 min/mg protein) (Rattus norvegicus [8]): 103000
9 | COc1ccc2ccc3c(OC)c4ccccc4c4ccc1c2c34 |  |  | 5700 | 
